# A selection: hits, their analogues and other compounds. The true share with any hit is near 9.4%.
# CSC inhib: cancer stem cell inhibition. cancer stem cell-like cells viability, luminescence. inhibition, % at 7.5 µM. 300,000 tested, 1.1% active. AID 2717; in the data active means inhibition above about 75%; tested in HMLE shEcad cells
# T cruzi repl: T. cruzi replication inhibition. T. cruzi beta-gal in NIH3T3, luminescence, 90 h. inhibition, % (test concentration not listed). 300,000 tested, 1.4% active;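 active means mean inhibition across valid replicates above about 55%, limit read from the data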;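 further: signal also drops with host cell toxicity which is not excluded here; higher percent means less beta-gal luminescence so fewer parasites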
#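 Test system: β-gal T. cruzi (Tulahuen C4) inside NIH/3T3 cells / Quantity: 5,000 cells/well / Measured by: luminescence from GalScreen with 0.05% NP40, read after 60 min / Medium: DMEM plus 2% FBS / Measure: parasite load inhibition, % / Reagent: Tulahuen C4 trypomastigotes, 5000/well / Schedule: co-culture of at least 90 h after 3 h attachment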
# SKKanGAS inh: SKKanGAS growth inhibition; 300,000 tested, 1.3% active; inhibition, % at 7.5 µM; S. pyogenes SKKanGAS, kanamycin growth, BacTiter-Glo, 6 h;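 active means mean replicate score, as percent of positive control median, at least 50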;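 further: strain carries kanamycin resistance gene driven by streptokinase promoter and grows in 40 µg/ml kanamycin; loss of luminescence reflects streptokinase promoter inhibition or plain growth inhibition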
# Beta cell apopt: beta cell apoptosis inhibition; AID 435005; 300,000 tested, 0.8% active; protection from apoptosis, % (concentration not given with the values); INS-1E cytokine-induced death, ATP luminescence, 48 h; percent of positive-control rescue, neutral wells zero;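 active means Every replicate reaches about 75%, or at least half do and their mean reaches it too, limit read from the data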;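 further: higher means more ATP so stronger rescue from cytokine killing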
# Lmaj promast: inhibitors of Leishmania major promastigote growth; AID 1063; 200,000 tested, 9% active; Leishmania major promastigotes, resazurin fluorescence viability; inhibition, % at 10 µM; in the data active means inhibition above about 50%;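 further: promastigotes grown with compound for 44 hours at 28 °C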
# Mdm2 MdmX PPI: disrupts the human Mdm2-MdmX interaction. SaOS-2 split-luciferase Mdm2/MdmX complementation, luminescence. inhibition, % at 8 µM. 330,000 tested, 3% active. AID 485346;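 active means inhibition of at least 50% at 8 µM in the primary screen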
# Target sequence (O15151 whole entry, looked up): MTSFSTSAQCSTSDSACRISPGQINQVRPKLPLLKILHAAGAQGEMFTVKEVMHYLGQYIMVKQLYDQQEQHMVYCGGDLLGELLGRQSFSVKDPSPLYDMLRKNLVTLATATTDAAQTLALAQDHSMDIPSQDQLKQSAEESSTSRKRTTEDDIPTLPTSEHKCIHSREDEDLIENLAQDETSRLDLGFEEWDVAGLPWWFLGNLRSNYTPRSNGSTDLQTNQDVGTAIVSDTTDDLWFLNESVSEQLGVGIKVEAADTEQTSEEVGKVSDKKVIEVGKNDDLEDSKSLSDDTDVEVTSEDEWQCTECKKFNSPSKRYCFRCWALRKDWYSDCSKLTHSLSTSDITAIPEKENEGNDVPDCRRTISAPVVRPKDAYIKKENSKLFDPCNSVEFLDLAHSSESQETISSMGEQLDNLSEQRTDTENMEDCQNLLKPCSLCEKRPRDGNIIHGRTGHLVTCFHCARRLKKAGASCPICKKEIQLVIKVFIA
# Target sequence (Q00987 whole entry, looked up): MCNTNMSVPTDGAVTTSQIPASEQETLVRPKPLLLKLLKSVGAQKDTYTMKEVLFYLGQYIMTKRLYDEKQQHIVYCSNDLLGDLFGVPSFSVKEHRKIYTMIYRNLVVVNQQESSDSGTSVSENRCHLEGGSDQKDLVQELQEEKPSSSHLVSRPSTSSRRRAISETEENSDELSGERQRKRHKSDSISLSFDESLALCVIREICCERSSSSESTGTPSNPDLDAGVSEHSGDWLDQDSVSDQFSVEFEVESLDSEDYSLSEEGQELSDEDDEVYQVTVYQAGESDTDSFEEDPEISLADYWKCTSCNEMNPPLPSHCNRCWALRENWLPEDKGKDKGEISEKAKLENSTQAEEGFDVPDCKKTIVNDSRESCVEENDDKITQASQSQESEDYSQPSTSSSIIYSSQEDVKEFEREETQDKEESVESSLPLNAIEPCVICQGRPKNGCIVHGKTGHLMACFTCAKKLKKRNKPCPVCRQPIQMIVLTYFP
# Mdm2-MdmX conf: human Mdm2/MdmX binding inhibition, confirmed; shares compounds with Mdm2 MdmX PPI; luminescent assay; inhibition, % at 8 µM; 10,000 tested, 55% active; in the data active means inhibition above about 40%
# FLuc counter: inhibits full-length luciferase, flagging false Mdm2/MdmX hits | shares compounds with Mdm2 MdmX PPI | SaOS-2 full-length luciferase counterscreen, luminescence | inhibition, % at 8 µM | 6,200 tested, 77% active | AID 504607;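 active means mean inhibition at 8 µM reaching about 37%, which flags the compound as non-specific, limit read from the data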;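 further: p53-null SaOS-2 cells with luciferase driven by a doxycycline-inducible promoter; compound on cells about two nights before reading with doxycycline added after day one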
# Hits are given with their value; i = inactive; nt = no result given.
SMILES,CSC inhib,T cruzi repl,SKKanGAS inh,Beta cell apopt,Lmaj promast,Mdm2 MdmX PPI,Mdm2-MdmX conf,FLuc counter
CC1=C(C(=O)Nc2ccccc2)C(c2ccco2)C(C#N)=C(SCC(=O)Nc2cccc(C)c2C)N1 (centres undefined),i,i,i,i,i,69.2,42.4,79.3
O=C1c2ccccc2C(=O)c2[nH]c(=O)[nH]c21,nt,i,62,nt,nt,69,44,48
Cc1ccccc1NC(=O)CSc1nnc2ccc(-c3cccnc3)nn12,i,i,i,i,nt,i,nt,nt
Cn1c(=O)[nH]c(=O)c2c1nc(N1CCCCC1)n2CCSc1ncccn1,i,i,i,i,nt,i,nt,nt
COc1ccc2c(c1)c1nc3n(c(=O)c1n2CC(=O)Nc1cc(C)[nH]n1)CCS3,i,i,i,i,i,67,59,101
COc1ccc(CCN2C(=O)c3ccccc3NC2c2cc(Cl)c(O)c(OC)c2)cc1 (centres undefined),i,i,i,i,nt,i,nt,nt
CC(=O)N1CC(C)Sc2ccc(S(=O)(=O)NCCc3cccc(C)c3)cc21 (centres undefined),i,i,i,i,nt,i,nt,nt
O=C(N/N=C/c1cnc(N2CCCCC2)s1)c1ccc(C(F)(F)F)cc1,i,i,i,104,i,69,58,37
Cc1ccc(N2CC(C(=O)N/N=C/c3c(F)cccc3Cl)CC2=O)cc1 (centres undefined),i,i,i,i,nt,i,nt,nt
COC1(OC)C(/C=C/c2ccc(Cl)cc2)C(C#N)(C#N)C1(OC)OC (centres undefined),i,i,i,i,85,88,57,i
COc1ccc(OC)c(NC(=O)c2oc3ccccc3c2NC(=O)C2CC2)c1,i,i,i,i,nt,58,i,nt
COc1ccccc1NC(=O)CN(C)S(=O)(=O)c1cc(C)ccc1OC,nt,i,i,nt,i,i,nt,nt
CCOc1ccccc1NC(=S)NCCc1ccccc1,i,i,i,i,i,i,nt,nt
COc1cc2c(cc1NC(=O)CN1CCN(S(=O)(=O)c3ccc(C)cc3)CC1)oc1ccccc12,i,i,i,i,i,i,nt,nt
Cc1ccc(Nc2nc(CSc3nnc(-c4ccncc4)n3C)cs2)cc1,i,i,i,i,i,i,nt,nt
COc1ccc(-c2ccc([C@H]3[C@H]4C=CC[C@@H](C)[C@@H]4C(=O)N3Cc3ccccc3)c(F)c2)cc1,i,i,i,i,nt,i,nt,nt
Cc1sc(NC(=O)c2cccc(N3C(=O)CCC3=O)c2)nc1-c1ccccc1,i,i,i,nt,nt,i,nt,nt
O=C(Nc1ccc(Oc2ccc(C(F)(F)F)cn2)c(Cl)c1)C1CC1,i,i,i,nt,i,i,nt,nt
COC(=O)[C@@]12CCCCN1[C@H](c1ccc(-c3cccc(Cl)c3)c(OC)c1)[C@@H]1C(=O)N(C)C(=O)[C@@H]12,i,56,i,i,nt,73,i,nt
CC(C)=CCC/C(C)=C/CC/C(C)=C/COc1ccc2ccc(=O)oc2c1,i,nt,nt,i,nt,i,nt,nt
CC(C)C[C@H]1CN=C(Nc2ccccc2)N1CCCC1CCCCC1,i,i,i,i,nt,50,i,nt
CCOC(=O)c1cc2c(N)c(C(=O)c3cc(C#N)c(SC)nc3C)sc2nc1C,i,i,i,i,i,50.4,i,nt
COc1ccc(OCC(O)Cn2c(=N)n(CCN3CCOCC3)c3ccccc32)cc1 (centres undefined),i,i,i,i,i,i,nt,nt
COc1cc(/C=C2\CCC/C(=C\c3ccc(O)c(OC)c3)C2=O)ccc1O,100,i,65,i,nt,100,89,i
CN1CCN(C(c2ccc(C(F)(F)F)cc2)c2cc(Cl)c3cccnc3c2O)CC1 (centres undefined),109.7,59.0,103.7,100.4,nt,85.5,81.2,i
SMILES,CSC inhib,T cruzi repl,SKKanGAS inh,Beta cell apopt,Lmaj promast,Mdm2 MdmX PPI,Mdm2-MdmX conf,FLuc counter
Cc1ccc(S(=O)(=O)C2(C(=O)N3CCN(c4ccccc4F)CC3)CC2)cc1,i,i,i,i,nt,i,nt,nt
C[C@@H]1CN([C@H](C)CO)C(=O)Cc2cc(NS(=O)(=O)c3ccc(Cl)cc3)ccc2O[C@H]1CN(C)Cc1ccc(C(F)(F)F)cc1,105,nt,nt,i,nt,90,62,55
COc1ccc(Br)cc1/C=C/c1ccc2cccc(O)c2n1,i,i,100,i,nt,51,i,nt
COc1ccc(CCC(=O)NNC(=O)Nc2ccccc2Cl)cc1,i,i,i,i,nt,i,nt,nt
Cc1ccc(F)c([C@H]2C3C=CCC(c4ccccc4)C3C(=O)N2Cc2ccccc2)c1 (some centres undefined),122,i,50,109,nt,58,i,nt
Cn1c(SCC2CCCO2)nnc1-c1ccc([N+](=O)[O-])cc1 (centres undefined),i,i,i,i,i,i,nt,nt
CCOc1ccccc1NC(=O)COC(=O)C(Cc1ccccc1)NC(=O)c1ccco1 (centres undefined),nt,nt,nt,i,nt,i,nt,nt
CCc1cccc(N=c2c([N+](=O)[O-])nn(-c3ccc4c(c3)OCCO4)n2O)c1,i,69.6,i,i,90.5,73.2,77.4,62.0
COc1ccc(NC(=O)c2cc(C)nc3ccccc23)cc1S(=O)(=O)N1CCOCC1,i,nt,nt,i,nt,i,nt,nt
CNC(=S)N1N=C(c2ccc(OC)cc2)CC1c1ccc(N(C)C)cc1 (centres undefined),i,i,i,i,i,i,nt,nt
COc1ccc(/C=C2/SC(=S)N(CCCC(=O)Nc3ccccc3C(=O)O)C2=O)cc1,i,i,i,i,nt,i,nt,nt
CCc1ccc(C(O)(CC(C)C)C(CN2CCOCC2)c2ccccc2)cc1 (centres undefined),i,i,i,i,nt,83,85,i
CCOc1ccc(OCCC(=O)OCC(=O)Nc2cc(OCC)c(N3CCOCC3)cc2OCC)cc1,nt,i,i,i,nt,50,44,54
Cc1ccc(S(=O)(=O)N2CCOC23CCN(S(=O)(=O)c2c(C)cc(C)cc2C)CC3)cc1,i,i,i,i,nt,i,nt,nt
CCOC(=O)C1=C(c2ccccc2)NC(N)=NC1c1ccc(OCc2ccc(Cl)cc2)c(OC)c1 (centres undefined),75.5,i,i,i,nt,100.3,59.8,94.4
Cc1c(C(=O)NCc2ccc3c(c2)OCO3)oc2ccc(Br)cc12,i,i,i,i,i,73,i,nt
Cc1nccc(-c2cccc(NC(=O)c3ccccc3Cl)c2)n1,i,i,i,i,nt,i,nt,nt
O=C(CN1C(=O)NC(c2ccccc2)(c2ccccc2)C1=O)NCc1cccs1,nt,nt,nt,nt,nt,i,nt,nt
CCCCN(C)CCNC(=O)c1cc(-c2cccnc2)nc2ccc(S(=O)(=O)N3CCC(C)CC3)cc12,i,i,i,i,nt,96,i,nt
Cc1ccc(C)c(NC(=S)NC(NC(=O)/C=C/c2ccccc2)C(Cl)(Cl)Cl)c1 (centres undefined),i,i,i,i,i,81,74,i
CC#CC[N+](C)(C)CCCCCCCCCC,i,i,i,nt,nt,i,nt,nt
CC(=O)c1cc2c(cc1NC(=O)c1ccc(Cl)cc1)OCCO2,i,i,i,nt,nt,57,i,nt
CCCN(CCC)S(=O)(=O)c1cccc(C(=O)N=c2sccn2C)c1,i,i,i,i,nt,i,nt,nt
CCN(CC)C(=O)[C@H]1C[C@H](CC(=O)NCc2ccco2)C(=O)N2CCc3c([nH]c4ccc(Cl)cc34)[C@]12C,nt,nt,nt,nt,nt,i,nt,nt
CC(C)NC(=O)NC(=O)COC(=O)c1ncc(Cl)c(Cl)c1Cl,i,i,i,i,i,i,nt,nt
